The text below walks through data of ChEMBL document CHEMBL1123346, “Pyrimidinones. 3. N-substituted 6-phenylpyrimidinones and pyrimidinediones with diuretic/hypotensive and antiinflammatory activity” (J Med Chem, 1986).

By inhibition in vivo is commonly meant the change of the read-out against control, counted positive when it falls. Read a high inhibition in vivo as a response far below the control.

The test system of series [1] is Rattus norvegicus. Briefly: Blood pressure change in rats after oral administration of 50 mg/kg dose after 24 hours. Type of series: functional. In a few lines: (§1)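 Restrained female Sprague–Dawley rats with indwelling aortic cannulas exteriorized at the nape; direct arterial pressure via transducer, mean pressure by electrical integration of phasic pressure. Readings before and 4 and 24 h after oral dosing (carboxymethylcellulose suspension, 10 mL/kg). Value is change in mean arterial pressure, averaged over two animals.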

In series [2] the test system is Rattus norvegicus. As to the kind of experiment: Blood pressure change in rats after oral administration of 50 mg/kg dose after 4 hours. The class given is functional. An outline of the steps: as §1
In series [3] the test system is Rattus norvegicus. As to the kind of experiment: Inhibition of RPAR administered perorally at 100 mg/kg dose. As to conditions: route oral. The class given is functional. An outline of the steps:
(§2)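 Male Wistar rats (180-200 g), 5-10/group, dosed orally (water with Tween-80 suspension) 1 h before iv sensitization with 1 mg bovine serum albumin; 24-h fasted. 60 min later subplantar challenge with 200 µg anti-BSA in left hindpaw. Paw swelling by mercury displacement plethysmography at 2 h post-challenge.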

In series [4] the test system is Rattus norvegicus. Briefly: Inhibition of RPAR administered perorally at 25 mg/kg dose. The class given is functional. The following applies: route oral. An outline of the steps: as §2
Series [5] concerns Rattus norvegicus. As to the kind of experiment: Inhibition of RPAR administered perorally at 50 mg/kg dose. As to conditions: route oral. The class given is functional. An outline of the steps:
as §2

Series [6] is described as follows: Potassium salt excretion in conscious rat at the dose of 10 mg/kg expressed as urinary excretion in treated rats/urinary excretion in control rats. Type of series: ADME, organism-based, Urine. On the set-up: dose 10 mg/kg. As to conditions: in vivo. An outline of the steps:
(§3)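 Male rats (~160 g) fasted 24 h, water withheld 1.5 h; oral gavage of compound (0.3-100 mg/kg) in 25 mL/kg saline with 0.5% carboxymethylcellulose; 5 h urine collection in metabolism cages. Urine volume, Na+ and K+ (flame photometry) expressed as treated/control excretion ratio.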

A short description of series [7]: Potassium salt excretion in conscious rat at the dose of 100 mg/kg expressed as urinary excretion in treated rats/urinary excretion in control rats. The following applies: in vivo. Type of series: ADME, organism-based, Urine. On the set-up: dose 100 mg/kg. In a few lines:
as §3

The nature of series [8]: Sodium salt excretion in conscious rat at the dose of 1.0 mg/kg expressed as urinary excretion in treated rats/urinary excretion in control rats. The class given is ADME, organism-based, Urine. On the set-up: dose 1 mg/kg. As to conditions: in vivo. In a few lines: as §3
Series [9] in a line: Sodium salt excretion in conscious rat at the dose of 0.3 mg/kg expressed as urinary excretion in treated rats/urinary excretion in control rats. The arrangement: dose 0.3 mg/kg. Type of series: ADME, organism-based, Urine. The following applies: in vivo. In a few lines:
as §3

Series [10] deals with Rattus norvegicus. As to the kind of experiment: Compound was tested for urinary volume excretion in conscious rat at the dose of 1.0 mg/kg expressed as urinary excretion in treated rats/urinary excretion in control rats. As to conditions: in vivo. The arrangement: dose 1 mg/kg. Type of series: ADME, organism-based, Urine. An outline of the steps:
as §3

Series [11] can be described thus: Sodium salt excretion in conscious rat at the dose of 100 mg/kg expressed as urinary excretion in treated rats/urinary excretion in control rats. The class given is ADME, organism-based, Urine. On the set-up: dose 100 mg/kg. The following applies: in vivo. An outline of the steps:
as §3

Series [12] in a line: Sodium salt excretion in conscious rat at the dose of 30 mg/kg expressed as urinary excretion in treated rats/urinary excretion in control rats. The class given is ADME, organism-based, Urine. The arrangement: dose 30 mg/kg. As to conditions: in vivo. In a few lines:
as §3

Series [13] relates to Rattus norvegicus. Briefly: Compound was tested for urinary volume excretion in conscious rat at the dose of 10 mg/kg expressed as urinary excretion in treated rats/urinary excretion in control rats. The following applies: in vivo. The arrangement: dose 10 mg/kg. The class given is ADME, organism-based, Urine. An outline of the steps:
as §3

A short description of series [14]: Sodium salt excretion in conscious rat at the dose of 3.0 mg/kg expressed as urinary excretion in treated rats/urinary excretion in control rats. Type of series: ADME, organism-based, Urine. The arrangement: dose 3 mg/kg. As to conditions: in vivo. An outline of the steps:
as §3

Series [15] is filed under the species Rattus norvegicus. Briefly: Diuretic activity in rats. Type of series: functional, Urine. In a few lines:
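Male rats (~160 g) fasted 24 h, water withheld 1.5 h, both withheld during test. Gavage 25 mL/kg 0.9% saline with 0.5% carboxymethylcellulose containing compound at 40 mg/kg; urine collected 5 h in metabolism cages. Two-stage test, T/C urine volume per stage; active if product of stage T/Cs ≥3.34.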

The nature of series [16]: Potassium salt excretion in conscious rat at the dose of 1.0 mg/kg expressed as urinary excretion in treated rats/urinary excretion in control rats. The class given is ADME, organism-based, Urine. The arrangement: dose 1 mg/kg. The following applies: in vivo. In a few lines:
as §3

Series [17] concerns Rattus norvegicus. Briefly: Compound was tested for urinary volume excretion in conscious rat at the dose of 100 mg/kg expressed as urinary excretion in treated rats/urinary excretion in control rats. The class given is ADME, organism-based, Urine. On the set-up: dose 100 mg/kg. The following applies: in vivo. An outline of the steps:
as §3

Series [18] relates to Rattus norvegicus. As to the kind of experiment: Compound was tested for urinary volume excretion in conscious rat at the dose of 0.3 mg/kg expressed as urinary excretion in treated rats/urinary excretion in control rats. The class given is ADME, organism-based, Urine. On the set-up: dose 0.3 mg/kg. The following applies: in vivo. An outline of the steps:
as §3

Series [19] concerns Rattus norvegicus. Briefly: Compound was tested for urinary volume excretion in conscious rat at the dose of 3.0 mg/kg expressed as urinary excretion in treated rats/urinary excretion in control rats. Type of series: ADME, organism-based, Urine. On the set-up: dose 3 mg/kg. The following applies: in vivo. An outline of the steps: as §3
The nature of series [20]: Potassium salt excretion in conscious rat at the dose of 3.0 mg/kg expressed as urinary excretion in treated rats/urinary excretion in control rats. The class given is ADME, organism-based, Urine. The arrangement: dose 3 mg/kg. As to conditions: in vivo. An outline of the steps: as §3
A short description of series [21]: Sodium salt excretion in conscious rat at the dose of 10 mg/kg expressed as urinary excretion in treated rats/urinary excretion in control rats. The class given is ADME, organism-based, Urine. On the set-up: dose 10 mg/kg. As to conditions: in vivo. In a few lines:
as §3

The nature of series [22]: Potassium salt excretion in conscious rat at the dose of 0.3 mg/kg expressed as urinary excretion in treated rats/urinary excretion in control rats. The following applies: in vivo. Type of series: ADME, organism-based, Urine. On the set-up: dose 0.3 mg/kg. In a few lines:
as §3

For series [23], the system named is Rattus norvegicus. Briefly: Compound was tested for urinary volume excretion in conscious rat at the dose of 30 mg/kg expressed as urinary excretion in treated rats/urinary excretion in control rats. Type of series: ADME, organism-based, Urine. The arrangement: dose 30 mg/kg. As to conditions: in vivo. An outline of the steps: as §3
Series [24] is described as follows: Potassium salt excretion in conscious rat at the dose of 30 mg/kg expressed as urinary excretion in treated rats/urinary excretion in control rats. The class given is ADME, organism-based, Urine. On the set-up: dose 30 mg/kg. As to conditions: in vivo. In a few lines: as §3

With `Cn1c(=O)[nH]c(-c2ccccc2)c(Br)c1=O`, the MABP change was 6 mmHg in the series on Rattus norvegicus [1] and -1 mmHg in the series with Rattus norvegicus [2].

As for `CNc1nc(O)c(Br)c(-c2ccccc2)n1`, the inhibition in vivo at 100 mg/kg in the series with Rattus norvegicus [3] was determined as 82%. In addition, the inhibition in vivo at 25 mg/kg in the series with Rattus norvegicus [4] was 42%. In the series with Rattus norvegicus [5], the inhibition in vivo at 50 mg/kg was 78%.

Consider `Cn1c(N)nc(-c2ccccc2)c(I)c1=O`, for which the “K+ excretion” value was found to be 1.4 in series [6]; 1.6 in series [7]; 1.1 in [16]; 1.2 in series [20]; 1.1 in [22]; 2.1 in series [24]. Further, the “Na+ excretion” value in series [8] is given as 1.2; in [9] it was 1.1; in series [11], 2.7; in series [12] it was 2.4; in [14] it was 1.6; in [21], 1.9. The Urinary volume with Rattus norvegicus [10] was 1.4; in the series on Rattus norvegicus [13], 2.2; in the series with Rattus norvegicus [17], 2; in the series on Rattus norvegicus [18] it was 1.3; in the series with Rattus norvegicus [19] it was 1.6; with Rattus norvegicus [23], 2.7. Also, the Diuretic activity in the series filed under Rattus norvegicus [15] stood at 4.46. This compound also had an inhibition in vivo at 100 mg/kg in the series on Rattus norvegicus [3] of 79%. The MABP change is listed as -13 mmHg with Rattus norvegicus [1] and -6 mmHg in the series on Rattus norvegicus [2]. In the series with Rattus norvegicus [4], the inhibition in vivo at 25 mg/kg was 18%. For the same compound, the inhibition in vivo at 50 mg/kg with Rattus norvegicus [5] was determined as 30%.

Consider `Cn1c(-c2ccccc2)c(Br)c(=O)[nH]c1=O`, for which at 100 mg/kg the inhibition in vivo in the series with Rattus norvegicus [3] was 57%. In addition, the MABP change in the series on Rattus norvegicus [1] and in the series with Rattus norvegicus [2] was 1 mmHg each time. For the same compound, in the series on Rattus norvegicus [4], 25 mg/kg produced 22% inhibition in vivo. In addition, in the series with Rattus norvegicus [5], the inhibition in vivo at 50 mg/kg amounted to 43%.

For the compound `C=CCn1c(N)nc(-c2ccccc2)c(I)c1=O`, the Diuretic activity in the series listed under Rattus norvegicus [15] was 5.09. Further, the MABP change in the series with Rattus norvegicus [1] is listed as -10 mmHg; in the series on Rattus norvegicus [2] it was -6 mmHg.

Regarding `CC(=O)Nc1nc(O)c(I)c(-c2ccccc2)n1`, the MABP change in the series on Rattus norvegicus [1] turned out to be 9 mmHg; in the series with Rattus norvegicus [2] it was 3 mmHg.

Take `N=C(N)Nc1nc(O)c(Br)c(-c2ccccc2)n1`: the MABP change in the series on Rattus norvegicus [1] was -1 mmHg; in the series on Rattus norvegicus [2] it was -2 mmHg.

`Cn1c(-c2ccccc2)cc(=O)[nH]c1=O` registered an inhibition in vivo at 100 mg/kg in the series on Rattus norvegicus [3] of 79%. Besides, the MABP change in the series with Rattus norvegicus [1] turned out to be 6 mmHg; in the series on Rattus norvegicus [2], 4 mmHg. Besides, the inhibition in vivo at 25 mg/kg in the series on Rattus norvegicus [4] is 27%. Moreover, testing at 50 mg/kg in the series with Rattus norvegicus [5] gave an inhibition in vivo of 47%.

With `CC(=O)Nc1nc(O)c(Br)c(-c2ccccc2)n1`, the MABP change is 1 mmHg in the series on Rattus norvegicus [1] and 4 mmHg with Rattus norvegicus [2].

In the series with Rattus norvegicus [3], `Cn1c(-c2ccccc2)c(Br)c(=O)n(C)c1=O` yielded an inhibition in vivo at 100 mg/kg of 59%. Also, the inhibition in vivo at 50 mg/kg in the series with Rattus norvegicus [5] stood at 36%.

Consider `Nc1nc(=O)c(Br)c(-c2ccccc2)n1O`, for which the MABP change in the series on Rattus norvegicus [1] is given as -1 mmHg; in the series on Rattus norvegicus [2] it was 6 mmHg.
